Test results as given in ChEMBL document CHEMBL1154032, “Substituted pyrimidines as cannabinoid CB1 receptor ligands” (Bioorg Med Chem Lett, 2009).

These molecules were tested against Cannabinoid receptor 2 (Homo sapiens, UniProt P34972) (assay: Displacement of [3H]WIN-55212-2 from human recombinant CB2 receptor expressed in CHOK1 cells by liquid scintillation spectrometry).
Assay type: cell-based, CHO-K1
Summary of the method: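 Membranes from CHO K-1 cells transfected with human CB2, prepared as for brain tissue (TME buffer pH 7.4, 48,000g spin). About 10 µg membrane incubated with 3 nM [3H]WIN55,212-2 and graded ligand concentrations in TME with 0.5% fatty-acid-free BSA, 1 h at 30 °C. Filtered over PEI-soaked GF/B, washed five times ice-cold. IC50 from nonlinear regression, triplicate.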

Cannabinoid receptor 2, sequence (P34972 whole entry): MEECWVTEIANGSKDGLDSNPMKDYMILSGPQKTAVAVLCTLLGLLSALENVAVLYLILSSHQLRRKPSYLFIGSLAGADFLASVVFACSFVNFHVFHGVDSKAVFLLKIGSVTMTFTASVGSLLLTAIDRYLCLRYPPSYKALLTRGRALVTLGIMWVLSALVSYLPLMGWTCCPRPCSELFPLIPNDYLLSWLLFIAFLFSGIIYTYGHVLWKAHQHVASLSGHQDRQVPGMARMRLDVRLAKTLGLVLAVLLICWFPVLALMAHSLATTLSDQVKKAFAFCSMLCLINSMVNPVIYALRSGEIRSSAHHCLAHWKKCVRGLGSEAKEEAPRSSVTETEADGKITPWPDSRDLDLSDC

`CCCCNc1cc(N[C@@H](C)[C@@H](Cc2ccc(Cl)cc2)c2cccc(Br)c2)ncn1` showed an IC50 of 2.96 µM.

What follows are molecules tested against Cannabinoid receptor 1 (Rattus norvegicus, UniProt P20272) (assay: Displacement of [3H]CP-55940 from cannabinoid CB1 receptor in Sprague-Dawley rat cerebellar membrane by liquid scintillation spectrometry).
Cannabinoid receptor 1, sequence (P20272 whole entry): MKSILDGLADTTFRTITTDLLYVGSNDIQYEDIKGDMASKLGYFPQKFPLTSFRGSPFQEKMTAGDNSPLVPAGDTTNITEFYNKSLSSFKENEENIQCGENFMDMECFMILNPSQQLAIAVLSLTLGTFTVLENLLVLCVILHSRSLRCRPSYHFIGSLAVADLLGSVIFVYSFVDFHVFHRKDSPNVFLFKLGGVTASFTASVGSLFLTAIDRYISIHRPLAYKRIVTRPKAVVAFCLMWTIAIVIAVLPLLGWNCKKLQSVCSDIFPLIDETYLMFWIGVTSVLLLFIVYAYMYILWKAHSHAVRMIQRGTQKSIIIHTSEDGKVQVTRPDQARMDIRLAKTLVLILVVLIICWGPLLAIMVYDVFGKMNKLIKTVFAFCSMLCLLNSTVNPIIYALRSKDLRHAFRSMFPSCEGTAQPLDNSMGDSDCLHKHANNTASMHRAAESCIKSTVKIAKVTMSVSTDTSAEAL
Parameters: species or system Cerebellum
Summary of the method: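 About 10 µg membrane incubated with 3 nM [3H]CP55,940, graded ligand concentrations, TME with 0.5% fatty-acid-free BSA, 1 h at 30 °C. PEI-soaked GF/B filtration, five ice-cold washes. IC50 by nonlinear regression, triplicate.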

Compared with `CC1CC(C)CN(c2cc(N[C@@H](C)[C@@H](Cc3ccc(Cl)cc3)c3cccc(Br)c3)ncn2)C1` (some centres not stated), `CC1CCN(c2cc(N[C@@H](C)[C@@H](Cc3ccc(Cl)cc3)c3cccc(Br)c3)ncn2)CC1` is 3.7-fold lower in IC50: 0.283 µM for the first, 0.0765 µM for the second.

Compared with `CSc1nc(NC2CCCCC2)cc(N[C@@H](C)[C@@H](Cc2ccc(Cl)cc2)c2cccc(Br)c2)n1`, `CSc1nc(NC2CCCCCC2)cc(N[C@@H](C)[C@@H](Cc2ccc(Cl)cc2)c2cccc(Br)c2)n1` is 1.7-fold lower in IC50: 0.0573 µM for the first, 0.033 µM for the second. The second is the more potent here.

Going from `C[C@H](Nc1cc(C2CCCC2)ncn1)[C@@H](Cc1ccc(Cl)cc1)c1cccc(Br)c1` to `C[C@H](Nc1cc(C2CCCCC2)ncn1)[C@@H](Cc1ccc(Cl)cc1)c1cccc(Br)c1`, the IC50 rises from 0.0398 µM to 0.0631 µM (1.6-fold).

Compared with `C[C@H](Nc1cc(NC2CCCCC2)nc(C(F)(F)F)n1)[C@@H](Cc1ccc(Cl)cc1)c1cccc(Br)c1`, `C[C@H](Nc1cc(NC2CCCCCC2)nc(C(F)(F)F)n1)[C@@H](Cc1ccc(Cl)cc1)c1cccc(Br)c1` is 1.7-fold higher in IC50: 0.0224 µM for the first, 0.0389 µM for the second. The first is the more potent here.

Going from `CCCCC(CC)CNc1cc(N[C@@H](C)[C@@H](Cc2ccc(Cl)cc2)c2cccc(Br)c2)ncn1` (some centres not stated) to `CCCCNc1cc(N[C@@H](C)[C@@H](Cc2ccc(Cl)cc2)c2cccc(Br)c2)ncn1`, the IC50 falls from 0.103 µM to 0.0163 µM (6.3-fold).

`C[C@H](Nc1cc(OCC2CCCCC2)ncn1)[C@@H](Cc1ccc(Cl)cc1)c1cccc(Br)c1` and `C[C@H](Nc1cc(OC2CCCCC2)ncn1)[C@@H](Cc1ccc(Cl)cc1)c1cccc(Br)c1` are within 1.5-fold of each other in IC50: 0.136 µM for the first, 0.0953 µM for the second.

Compared with `Cc1nc(NC2CCCCC2)cc(N[C@@H](C)[C@@H](Cc2ccc(Cl)cc2)c2cccc(Br)c2)n1`, `Cc1nc(NC2CCCCCC2)cc(N[C@@H](C)[C@@H](Cc2ccc(Cl)cc2)c2cccc(Br)c2)n1` is 3-fold higher in IC50: 0.0221 µM for the first, 0.0665 µM for the second.

`CCCCNc1cc(N[C@@H](C)[C@@H](Cc2ccc(Cl)cc2)c2cccc(Br)c2)nc(C)n1` and `CCCCNc1cc(N[C@@H](C)[C@@H](Cc2ccc(Cl)cc2)c2cccc(Br)c2)nc(SC)n1` are within 1.5-fold of each other in IC50: 0.082 µM for the first, 0.0696 µM for the second.

Compared with `Cc1nc(NCc2ccc(C(F)(F)F)cc2)cc(N[C@@H](C)[C@@H](Cc2ccc(Cl)cc2)c2cccc(Br)c2)n1`, `CCCCNc1cc(N[C@@H](C)[C@@H](Cc2ccc(Cl)cc2)c2cccc(Br)c2)nc(C(F)(F)F)n1` is 3.7-fold lower in IC50: 0.16 µM for the first, 0.0435 µM for the second.

Compared with `C[C@H](Nc1cc(NC2CCCCCC2)ncn1)[C@@H](Cc1ccc(Cl)cc1)c1cccc(Br)c1`, `C[C@H](Nc1cc(NC2CCCCC2)ncn1)[C@@H](Cc1ccc(Cl)cc1)c1cccc(Br)c1` is 1.6-fold lower in IC50: 0.0453 µM for the first, 0.0276 µM for the second.

First: Cc1nc(N[C@@H](C)[C@@H](Cc2ccc(Cl)cc2)c2cccc(Br)c2)cc(N2CCCCC2)n1
Second: CSc1nc(N[C@@H](C)[C@@H](Cc2ccc(Cl)cc2)c2cccc(Br)c2)cc(N2CCCCC2)n1
The IC50 of the first is 3.8-fold lower: 0.0289 µM for the first, 0.109 µM for the second. The first is the more potent here.

Going from `CC[C@H](Nc1cc(N2CCCCC2)ncn1)[C@@H](Cc1ccc(Cl)cc1)c1cccc(Br)c1` to `C[C@H](Nc1cc(N2CCCCC2)ncn1)[C@@H](Cc1ccc(Cl)cc1)c1cccc(Br)c1`, the IC50 falls from 0.285 µM to 0.021 µM (14-fold). The second is the more potent here.

Going from `C[C@H](Nc1cc(N2CCC(C(F)(F)F)CC2)ncn1)[C@@H](Cc1ccc(Cl)cc1)c1cccc(Br)c1` to `C[C@H](Nc1cc(N2CCCC2)ncn1)[C@@H](Cc1ccc(Cl)cc1)c1cccc(Br)c1`, the IC50 rises from 0.075 µM to 0.116 µM (1.5-fold).

Going from `CCC(CC)Nc1cc(N[C@@H](C)[C@@H](Cc2ccc(Cl)cc2)c2cccc(Br)c2)ncn1` to `CCCNc1cc(N[C@@H](C)[C@@H](Cc2ccc(Cl)cc2)c2cccc(Br)c2)ncn1`, the IC50 falls from 0.0936 µM to 0.0481 µM (1.9-fold). The second is the more potent here.

Going from `COc1cc(N[C@@H](C)[C@@H](Cc2ccc(Cl)cc2)c2cccc(Br)c2)ncn1` to `CCCCOc1cc(N[C@@H](C)[C@@H](Cc2ccc(Cl)cc2)c2cccc(Br)c2)ncn1`, the IC50 falls from 0.136 µM to 0.0766 µM (1.8-fold). The second is the more potent here.

`C[C@H](Nc1cc(NCc2ccccn2)ncn1)[C@@H](Cc1ccc(Cl)cc1)c1cccc(Br)c1` and `C[C@H](Nc1cc(NCc2ccccc2)ncn1)[C@@H](Cc1ccc(Cl)cc1)c1cccc(Br)c1` are within 1.5-fold of each other in IC50: 0.264 µM for the first, 0.195 µM for the second.

`C[C@H](Nc1cc(N2CCOCC2)ncn1)[C@@H](Cc1ccc(Cl)cc1)c1cccc(Br)c1` and `C[C@H](Nc1cc(N2CCCCCC2)ncn1)[C@@H](Cc1ccc(Cl)cc1)c1cccc(Br)c1` are within 1.5-fold of each other in IC50: 0.0693 µM for the first, 0.0944 µM for the second.

Compared with `CCCCCOc1cc(N[C@@H](C)[C@@H](Cc2ccc(Cl)cc2)c2cccc(Br)c2)ncn1`, `CCCCCCOc1cc(N[C@@H](C)[C@@H](Cc2ccc(Cl)cc2)c2cccc(Br)c2)ncn1` is 1.5-fold lower in IC50: 0.203 µM for the first, 0.135 µM for the second.

Going from `Clc1ccc(C[C@H](CNc2cc(N3CCCCC3)ncn2)c2cccc(Br)c2)cc1` to `Clc1ccc(C[C@H](CNc2cc(NC3CCCCCC3)ncn2)c2cccc(Br)c2)cc1`, the IC50 rises from 0.0711 µM to 1.54 µM (22-fold).

Compared with `CCCCCNc1cc(N[C@@H](C)[C@@H](Cc2ccc(Cl)cc2)c2cccc(Br)c2)nc(C(F)(F)F)n1`, `CCCCCNc1cc(N[C@@H](C)[C@@H](Cc2ccc(Cl)cc2)c2cccc(Br)c2)ncn1` is 3.3-fold higher in IC50: 0.0593 µM for the first, 0.195 µM for the second. The first is the more potent here.

First: C[C@H](Nc1cc(NCC2CCCO2)ncn1)[C@@H](Cc1ccc(Cl)cc1)c1cccc(Br)c1 (some centres not stated)
Second: C[C@H](Nc1cc(NCC2CCCCC2)ncn1)[C@@H](Cc1ccc(Cl)cc1)c1cccc(Br)c1
The IC50 of the first is 1.6-fold higher: 0.115 µM for the first, 0.0705 µM for the second. The second is the more potent here.

`C[C@H](Nc1cc(Nc2ccccc2)ncn1)[C@@H](Cc1ccc(Cl)cc1)c1cccc(Br)c1` and `C[C@H](Nc1cc(Nc2ccc(F)cc2)ncn1)[C@@H](Cc1ccc(Cl)cc1)c1cccc(Br)c1` are within 1.5-fold of each other in IC50: 0.0674 µM for the first, 0.0978 µM for the second.

First: C[C@H](Nc1cc(NC2CCCC2)ncn1)[C@@H](Cc1ccc(Cl)cc1)c1cccc(Br)c1
Second: CC[C@H](Nc1cc(NC2CCCC2)ncn1)[C@@H](Cc1ccc(Cl)cc1)c1cccc(Br)c1
The IC50 of the first is 2.6-fold lower: 0.0247 µM for the first, 0.0632 µM for the second. The first is the more potent here.

Compared with `C[C@H](Nc1cc(N2CCCCC2)nc(C(F)(F)F)n1)[C@@H](Cc1ccc(Cl)cc1)c1cccc(Br)c1`, `Cc1nc(NC2CCCC2)cc(N[C@@H](C)[C@@H](Cc2ccc(Cl)cc2)c2cccc(Br)c2)n1` is 2-fold lower in IC50: 0.196 µM for the first, 0.0986 µM for the second.

`Cc1nc(N[C@@H](C)[C@@H](Cc2ccc(Cl)cc2)c2cccc(Br)c2)cc(N(C)C)n1` and `CCN(C)c1cc(N[C@@H](C)[C@@H](Cc2ccc(Cl)cc2)c2cccc(Br)c2)ncn1` are within 1.5-fold of each other in IC50: 0.13 µM for the first, 0.106 µM for the second.

Compared with `CCCCCCNc1cc(N[C@@H](C)[C@@H](Cc2ccc(Cl)cc2)c2cccc(Br)c2)ncn1`, `CC(C)CCNc1cc(N[C@@H](C)[C@@H](Cc2ccc(Cl)cc2)c2cccc(Br)c2)ncn1` is 3-fold lower in IC50: 0.342 µM for the first, 0.113 µM for the second.

First: CC(C)CNc1cc(N[C@@H](C)[C@@H](Cc2ccc(Cl)cc2)c2cccc(Br)c2)ncn1
Second: CCCCc1cc(N[C@@H](C)[C@@H](Cc2ccc(Cl)cc2)c2cccc(Br)c2)ncn1
The IC50 of the first is 2.1-fold higher: 0.155 µM for the first, 0.0738 µM for the second.

`CC[C@H](Nc1cc(NC2CCCCCC2)ncn1)[C@@H](Cc1ccc(Cl)cc1)c1cccc(Br)c1` and `CC[C@H](Nc1cc(NC2CCCCC2)ncn1)[C@@H](Cc1ccc(Cl)cc1)c1cccc(Br)c1` are within 1.5-fold of each other in IC50: 0.636 µM for the first, 0.569 µM for the second.
